Active and inactive are the calls of the source. The calls are words filed in the database; no cut-off is given here.
How the values were obtained:
[1] = target: T1, Peroxisome proliferator-activated receptor gamma (Homo sapiens, UniProt P37231); assay: Partial agonist activity at human PPARgamma-LBD/Gal4 DNA binding domain by transactivation assay
T1 sequence (P37231 whole entry): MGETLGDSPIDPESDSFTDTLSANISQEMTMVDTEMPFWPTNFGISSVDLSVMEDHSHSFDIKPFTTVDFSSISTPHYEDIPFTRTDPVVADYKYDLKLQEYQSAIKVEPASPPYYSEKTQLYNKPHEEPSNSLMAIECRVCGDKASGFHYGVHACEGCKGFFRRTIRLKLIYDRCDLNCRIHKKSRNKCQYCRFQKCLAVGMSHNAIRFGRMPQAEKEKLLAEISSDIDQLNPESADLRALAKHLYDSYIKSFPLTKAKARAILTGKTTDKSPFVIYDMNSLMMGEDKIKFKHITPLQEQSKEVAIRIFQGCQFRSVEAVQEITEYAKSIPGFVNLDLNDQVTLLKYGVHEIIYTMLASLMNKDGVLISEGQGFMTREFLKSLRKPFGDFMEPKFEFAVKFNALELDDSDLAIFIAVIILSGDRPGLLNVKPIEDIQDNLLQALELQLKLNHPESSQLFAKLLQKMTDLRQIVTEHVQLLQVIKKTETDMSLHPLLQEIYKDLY

[2] = AUC in rat at 1 mg/kg, iv; assay type: ADME, organism-based; parameters: dose 1 mg/kg, route intravenous; details: plasma
Rattus norvegicus [3] = assay: Antidiabetic activity in ZDF rat assessed as blood glucose level at 0.1 mg/kg, po QD for 40 days (reference value: 771+/-60 mg/dL); assay type: functional
[4] = Cmax in SHR rat at 1 mg/kg, po; assay type: ADME, organism-based; parameters: dose 1 mg/kg, route oral; details: in vivo
Method in brief: (§1)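 SHR received a single oral dose of 1, 3 or 10 mg/kg. Systemic exposure was determined as plasma Cmax and AUC.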

[5] = AUC in SHR rat at 3 mg/kg, po; assay type: ADME, organism-based; parameters: dose 3 mg/kg, route oral; details: plasma; method in brief: as §1
Rattus norvegicus [6] = assay: Antidiabetic activity in ZDF rat assessed as body weight gain at 1 mg/kg, po QD for 40 days (reference value: 133+/-9 g); assay type: functional
Method in brief: (§2)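 Male ZDF rats, starting at about 6 weeks old, were dosed orally once daily for 40 days in 1.5% CMC/0.2% Tween 20 suspension, n = 8/group. Body weight was followed over the study. Gain was calculated per animal from day 0 to day 40 and compared with vehicle and pioglitazone (3 mg/kg) groups. Data are mean ± SEM.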

[7] = Cmax in SHR rat at 10 mg/kg, po; assay type: ADME, organism-based; parameters: dose 10 mg/kg, route oral; details: in vivo; method in brief: as §1
Rattus norvegicus [8] = assay: Antidiabetic activity in ZDF rat assessed as body weight gain at 3 mg/kg, po QD for 40 days (reference value: 133+/-9 g); assay type: functional; method in brief: as §2
[9] = target: T2, Type-1 angiotensin II receptor (Homo sapiens, UniProt P30556); assay: Binding affinity to human Angiotensin receptor 1
T2 sequence (P30556 whole entry): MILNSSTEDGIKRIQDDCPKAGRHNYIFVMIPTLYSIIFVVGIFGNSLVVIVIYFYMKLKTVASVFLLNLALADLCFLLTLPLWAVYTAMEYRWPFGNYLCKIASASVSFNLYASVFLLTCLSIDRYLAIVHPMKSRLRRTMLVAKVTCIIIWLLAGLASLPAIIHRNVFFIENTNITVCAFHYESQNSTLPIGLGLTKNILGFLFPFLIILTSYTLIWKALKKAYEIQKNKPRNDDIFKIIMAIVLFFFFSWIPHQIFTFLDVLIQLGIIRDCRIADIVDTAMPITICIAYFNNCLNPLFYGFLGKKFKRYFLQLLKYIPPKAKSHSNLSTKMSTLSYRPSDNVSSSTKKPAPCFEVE
Method in brief: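 Competition radioligand binding on human recombinant AT1 receptors, displacing [¹²⁵I]Tyr⁴-Sar¹,Ile⁸-angiotensin II.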

[10] = AUC in ZDF rat at 100 mg/kg, po; assay type: ADME, organism-based; parameters: dose 100 mg/kg, route oral; details: plasma
Method in brief: (§3)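 Male ZDF rats; satellite animals outside the efficacy groups were given oral doses of 3, 10 or 100 mg/kg. Plasma Cmax and AUC were calculated from these animals.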

Rattus norvegicus [11] = assay: Antidiabetic activity in ZDF rat assessed as body weight gain at 100 mg/kg, po QD for 40 days relative to pioglitazone; assay type: functional; method in brief: as §2
Rattus norvegicus [12] = assay: Antidiabetic activity in ZDF rat assessed as triglyceride level at 0.1 mg/kg, po QD for 40 days (reference value: 618+/-52 mg/dL); assay type: functional
Rattus norvegicus [13] = assay: Antihypertensive activity in SHR rat assessed as decrease in arterial blood pressure at 0.3 to 10 mg/kg, po administered as single dose measured after 20 hrs; assay type: functional, organism-based; details: Artery
Method in brief: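 SHR carried aortic radiotelemetry transmitters implanted under Telazol anesthesia and recovered for at least 1 week. Rats were randomized by 2 h baseline mean BP. Each received vehicle by oral gavage on Day 0 and a single drug dose (0.3–10 mg/kg) on Day 1, with BP followed 20 h each day. The change was taken as Day 1 minus Day 0, n = 8/group.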

[14] = target: T3, Peroxisome proliferator-activated receptor delta (Homo sapiens) (UniProt Q03181); assay: Transactivation of human PPARbeta
T3 sequence (whole entry): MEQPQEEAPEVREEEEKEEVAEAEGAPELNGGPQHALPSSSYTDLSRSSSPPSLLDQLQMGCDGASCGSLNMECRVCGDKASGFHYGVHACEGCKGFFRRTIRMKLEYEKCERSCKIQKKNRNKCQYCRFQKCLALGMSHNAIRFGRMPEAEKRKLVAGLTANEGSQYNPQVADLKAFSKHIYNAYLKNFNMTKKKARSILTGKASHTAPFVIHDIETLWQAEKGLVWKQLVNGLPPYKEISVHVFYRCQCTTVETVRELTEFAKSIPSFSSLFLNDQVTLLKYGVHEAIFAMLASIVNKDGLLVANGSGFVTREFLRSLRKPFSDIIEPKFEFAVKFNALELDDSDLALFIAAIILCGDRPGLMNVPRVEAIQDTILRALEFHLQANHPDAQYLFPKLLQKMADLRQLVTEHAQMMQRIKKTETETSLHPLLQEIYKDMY

[15] = Clearance in rat at 1 mg/kg, iv; assay type: ADME, organism-based; parameters: dose 1 mg/kg, route intravenous; details: in vivo
Rattus norvegicus [16] = assay: Antidiabetic activity in ZDF rat assessed as triglyceride level at 1 mg/kg, po QD for 40 days (reference value: 618+/-52 mg/dL); assay type: functional
Rattus norvegicus [17] = assay: Antidiabetic activity in ZDF rat assessed as blood glucose level at 100 mg/kg, po QD for 40 days (reference value: 771+/-60 mg/dL); assay type: functional
[18] = Cmax in ZDF rat at 10 mg/kg, po; assay type: ADME, organism-based; parameters: dose 10 mg/kg, route oral; details: in vivo; method in brief: as §3
Rattus norvegicus [19] = assay: Antidiabetic activity in ZDF rat assessed as triglyceride level at 3 mg/kg, po QD for 40 days (reference value: 618+/-52 mg/dL); assay type: functional
Rattus norvegicus [20] = assay: Antidiabetic activity in ZDF rat assessed as blood glucose level at 1 mg/kg, po QD for 40 days (reference value: 771+/-60 mg/dL); assay type: functional
[21] = Cmax in ZDF rat at 100 mg/kg, po; assay type: ADME, organism-based; parameters: dose 100 mg/kg, route oral; details: in vivo; method in brief: as §3
Rattus norvegicus [22] = assay: Antihypertensive activity in SHR rat assessed as induction of reflex tachycardia at 10 mg/kg, po single dose measured 4 to 8 hrs post dosing
Rattus norvegicus [23] = assay: Antidiabetic activity in ZDF rat assessed as body weight gain at 30 mg/kg, po QD for 40 days (reference value: 133+/-9 g); assay type: functional; method in brief: as §2

SMILES: CCc1nc2c(C)cc(CC(C)C)nc2n1[C@H]1CCc2cc(-c3ccccc3-c3nnn[nH]3)ccc21
- EC50 [1]: 212 nM
- AUC [2]: 1.22 µg·h/mL
- Activity (Rattus norvegicus [3]): 771 mg/dL
- Cmax [4]: 74 ng/mL
- AUC [5]: 1.28 µg·h/mL
- Activity (Rattus norvegicus [6]): 150 g
- Cmax [7]: 3070 ng/mL
- Activity (Rattus norvegicus [8]): 159 g
- Ki [9]: 0.69 nM
- AUC [10]: 2600 µg·h/mL
- Activity (Rattus norvegicus [11]): 51%
- Activity (Rattus norvegicus [12]): 559 mg/dL
- Activity (Rattus norvegicus [13]): Active
- Activity [14]: inactive
- clearance [15]: 14 mL/min/kg
- Activity (Rattus norvegicus [16]): 725 mg/dL
- Activity (Rattus norvegicus [17]): 116 mg/dL
- Cmax [18]: 2730 ng/mL
- Activity (Rattus norvegicus [19]): 734 mg/dL
- Activity (Rattus norvegicus [20]): 612 mg/dL
- Cmax [21]: 177000 ng/mL
- Activity (Rattus norvegicus [22]): Active
- Activity (Rattus norvegicus [23]): 202 g
